Data set [1] in a line: folding enthalpy; higher = less favourable; fluorescence melt of hairpins on a sequencing array, two-state fit. The conditions noted are these: sodium 0.088 M. In short, it runs like this: (§1)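 Cy3 fluorescence of library hairpins on a sequenced MiSeq flow cell, with annealed Cy3 and quencher oligos, was imaged in 50 mM Na-HEPES pH 8.0, 25 mM NaCl in 2.5 °C steps up to 60 °C. Signals were normalised to pre-quench Cy3 and to control variants. Melting temperature and folding enthalpy came from bootstrapped two-state fits, inverse-variance combined over four replicates. Fitted temperatures were raised by 9.35 °C to match UV melts.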

Data set [2] in a line: melting temperature; fluorescence melt of hairpins on a sequencing array, two-state fit, raised by 9.35 °C to match UV melts. The conditions noted are these: sodium 0.088 M. In short, it runs like this: as §1

Consider GTCGCTGGAAACAACGAC ((((.((....)).)))), for which the folding enthalpy in data set [1] was -161 kJ/mol. Besides, the Tm in data set [2] came to 47.1 °C.
With CGGTGTCGGAAACGACCG (((..(((....)))))), the folding enthalpy in data set [1] is -49.7 kJ/mol. In addition, the Tm in data set [2] worked out at 47.5 °C.
On the same counts, the results for GAAAAACCGAAAGGTTTC (((..(((....)))))) are -51.8 kJ/mol and 34.8 °C.
As for GTGATCGAAAGATTACAC ((((((....)))..))), in data set [1], the folding enthalpy was -83.7 kJ/mol. The Tm in data set [2] amounted to 38.5 °C.
On the same counts, the results for CGGCCGGAAACGGGACCG ((((((....)))..))) are -107 kJ/mol and 47.8 °C.
On the same counts, the results for GTAGCCGAAAGGCCATAC ((((((....)))..))) are -34.2 kJ/mol and 22.3 °C.
The like results for GTATGAGGAAACTCATAC (((((((....))))))) were, in that order, -154 kJ/mol and 54.6 °C.
As for GCCTGGCGAAAGCAACGC ((.(.((....)).).)), in data set [1], the folding enthalpy is -19 kJ/mol. Also, the Tm in data set [2] amounted to 23.9 °C.
On the same counts, the results for GATCACAATTGTGATC ((((((....)))))) are -174 kJ/mol and 56.1 °C.
On the same counts, the results for GGGAAAGGAAACCTTCCC (((((.(....).))))) are -118 kJ/mol and 39.2 °C.
On the same counts, the results for GATCGGTCAGCCGATC ((((((....)))))) are -175 kJ/mol and 59.8 °C.
Take GTAATTCCGAAAGGATAC (((..(((....)))))): the folding enthalpy in data set [1] was -44.2 kJ/mol. Also, the Tm in data set [2] came to 28.2 °C.
On the same counts, the results for GATTCCGAAAGGAACATC ((((((....)))..))) are -50.4 kJ/mol and 25.2 °C.
The like results for GTGATCGAAAGATACAC ((((((....))).))) were, in that order, -92.4 kJ/mol and 35.8 °C.
The like results for GGATAAGGAAACCTATCC (((((.(....).))))) were, in that order, -127 kJ/mol and 33.5 °C.
As to GATCAGCACTCTGATC ((((((....)))))), the folding enthalpy in data set [1] was -129 kJ/mol. In addition, the Tm in data set [2] is 49.9 °C.
The like results for GGAATTGCGAAAGCATCC (((..(((....)))))) were, in that order, -37.9 kJ/mol and 30.3 °C.
The like results for ATGATGAAAATCAT (((((....))))) were, in that order, -63.5 kJ/mol and 39.5 °C.
The like results for GCTACCGAAAGGTGTAGC ((((((....)))..))) were, in that order, -90.9 kJ/mol and 47.1 °C.
Regarding GGGTACGAAAGTAGCCCC ((((((....)))..))), the folding enthalpy in data set [1] is -60.5 kJ/mol. Further, the Tm in data set [2] stood at 55 °C.
The like results for GCGGACGCGAAAGCGCGC (((..(((....)))))) were, in that order, -71.6 kJ/mol and 62 °C.
For GGAAGCCGAAAGGCCTCC (((.(((....))).))), the folding enthalpy in data set [1] was -84.5 kJ/mol. In addition, the Tm in data set [2] stood at 48.4 °C.
On the same counts, the results for GCGTCTTACGC ((((...)))) are -88.1 kJ/mol and 62.5 °C.
On the same counts, the results for GTGCTACGAAAGTACCAC (((.(((....))).))) are -109 kJ/mol and 37.8 °C.
On the same counts, the results for GGTTACCGAAAGGTGACC (((.(((....))).))) are -173 kJ/mol and 58.8 °C.
Turning to GATCTTGTTGAAGATC ((((((....)))))), the folding enthalpy in data set [1] was -114 kJ/mol. Further, the Tm in data set [2] came to 45 °C.
The like results for GATCAAGCCCTTGATC ((((((....)))))) were, in that order, -206 kJ/mol and 49.4 °C.
On to GCGCGATCGAAAGATCGC (((..(((....)))))), for which the folding enthalpy in data set [1] is -26.4 kJ/mol. Besides, the Tm in data set [2] came out at 60.6 °C.
The like results for GTCGTCGGAAACGGCGAC ((((.((....)).)))) were, in that order, -175 kJ/mol and 62.3 °C.
The like results for TGCCTGAAAAGGCA (((((....))))) were, in that order, -73.3 kJ/mol and 59.1 °C.
On the same counts, the results for GGTTTCGCGAAAGCGACC (((..(((....)))))) are -33.8 kJ/mol and 32.1 °C.
With GATCATGCAAATGATC ((((((....)))))), the folding enthalpy in data set [1] was -166 kJ/mol. Moreover, the Tm in data set [2] was determined as 55.4 °C.
As to GTGCGGGGAAACCTGCGC (.((.((....)).)).), the folding enthalpy in data set [1] is -112 kJ/mol. Also, the Tm in data set [2] stood at 51.9 °C.
In the case of CGCACACGGAAACGTGCG (((..(((....)))))), in data set [1], the folding enthalpy was -92 kJ/mol. For the same sequence, the Tm in data set [2] is 52.9 °C.
The like results for GGACCCGAAAGGGTCTCC ((((((....)))..))) were, in that order, -30 kJ/mol and 58.9 °C.
The like results for CGCCCCGGAAACGGTGCG (((.(((....))).))) were, in that order, -207 kJ/mol and 53.9 °C.
On the same counts, the results for GCCTGACGAAAGTCCGGC (((.(((....))).))) are -173 kJ/mol and 56.7 °C.
